# How the values were obtained:
# [1] = tested on: Klebsiella pneumoniae; test: Antibacterial activity against KPC-2 producing Klebsiella pneumoniae isolate 209735 after 18 hrs in presence of BPL by CLSI broth microdilution method; type: functional; settings: isolate 209735, 18 h
# Procedure, shortened: (§1)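 CLSI broth microdilution against clinical isolates (ESBL E. coli, KPC-2 MDR K. pneumoniae, IMP-4 MDR P. aeruginosa; five per species). Iron limitation: Mueller-Hinton broth supplemented with 16 mg/liter 2,2'-bipyridyl to complex iron and induce iron uptake systems. Read-out: MIC.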
# [2] = tested on: Pseudomonas aeruginosa; test: Selectivity index, ratio of MIC for against IMP-4 producing Pseudomonas aeruginosa isolate 209321 to MIC for against IMP-4 producing Pseudomonas aeruginosa isolate 209321 in presence of BPL; type: functional
# [3] = tested on: Pseudomonas aeruginosa; test: Selectivity index, ratio of MIC for against IMP-4 producing Pseudomonas aeruginosa isolate 208247 to MIC for against IMP-4 producing Pseudomonas aeruginosa isolate 208247 in presence of BPL; type: functional
# [4] = tested on: Pseudomonas aeruginosa; test: Antibacterial activity against IMP-4 producing Pseudomonas aeruginosa isolate 212886 after 18 hrs in presence of BPL by CLSI broth microdilution method; type: functional; settings: isolate 212886, 18 h; procedure, shortened: as §1
# [5] = Metabolic bioavailability in human liver microsomes at 0.1 uM pre-incubated with compound followed by NADPH addition and measured after 60 mins by LC-MS/MS analysis; type: ADME, microsome
# [6] = tested on: Escherichia coli; test: Antibacterial activity against extended-spectrum beta-lactamase producing Escherichia coli isolate 106342 after 18 hrs by CLSI broth microdilution method; type: functional; settings: isolate 106342, 18 h
# [7] = tested on: Pseudomonas aeruginosa; test: Antibacterial activity against IMP-4 producing Pseudomonas aeruginosa isolate 212886 after 18 hrs by CLSI broth microdilution method; type: functional; settings: isolate 212886, 18 h
# [8] = tested on: Escherichia coli; test: Antibacterial activity against extended-spectrum beta-lactamase producing Escherichia coli isolate 209285 after 18 hrs by CLSI broth microdilution method; type: functional; settings: isolate 209285, 18 h
# [9] = tested on: Pseudomonas aeruginosa; test: Selectivity index, ratio of MIC for against IMP-4 producing Pseudomonas aeruginosa isolate 209471 to MIC for against IMP-4 producing Pseudomonas aeruginosa isolate 209471 in presence of BPL; type: functional
# [10] = tested on: Klebsiella pneumoniae; test: Selectivity index, ratio of MIC for against KPC-2 producing Klebsiella pneumoniae isolate 209632 to MIC for against KPC-2 producing Klebsiella pneumoniae isolate 209632 in presence of BPL; type: functional
# [11] = tested on: Klebsiella pneumoniae; test: Selectivity index, ratio of MIC for against KPC-2 producing Klebsiella pneumoniae isolate 212229 to MIC for against KPC-2 producing Klebsiella pneumoniae isolate 212229 in presence of BPL; type: functional
# [12] = tested on: Pseudomonas aeruginosa; test: Antibacterial activity against IMP-4 producing Pseudomonas aeruginosa isolate 209471 after 18 hrs in presence of BPL by CLSI broth microdilution method; type: functional; settings: isolate 209471, 18 h; procedure, shortened: as §1
# [13] = tested on: Pseudomonas aeruginosa; test: Antibacterial activity against IMP-4 producing Pseudomonas aeruginosa isolate 208247 after 18 hrs by CLSI broth microdilution method; type: functional; settings: isolate 208247, 18 h
# [14] = tested on: Escherichia coli; test: Antibacterial activity against Escherichia coli isolate 210737 after 18 hrs in presence of BPL by CLSI broth microdilution method; type: functional; settings: isolate 210737, 18 h; procedure, shortened: as §1
# [15] = tested on: Klebsiella pneumoniae; test: Antibacterial activity against KPC-2 producing Klebsiella pneumoniae isolate 209632 after 18 hrs in presence of BPL by CLSI broth microdilution method; type: functional; settings: isolate 209632, 18 h; procedure, shortened: as §1
# [16] = tested on: Escherichia coli; test: Antibacterial activity against extended-spectrum beta-lactamase producing Escherichia coli isolate 212648 after 18 hrs in presence of BPL by CLSI broth microdilution method; type: functional; settings: isolate 212648, 18 h; procedure, shortened: as §1
MIC [1],MIC [4],"Fh at 1 h, 0.1 µM [5]",MIC [6],MIC [7],MIC [8],MIC [12],MIC [13],MIC [14],MIC [15],MIC [16],Structure (SMILES),Selectivity Index [2],Selectivity Index [3],Selectivity Index [9],Selectivity Index [10],Selectivity Index [11]
0.25 µg/mL,1 µg/mL,42.8%,16 µg/mL,4 µg/mL,16 µg/mL,2 µg/mL,4 µg/mL,8 µg/mL,0.25 µg/mL,8 µg/mL,CC(C)C(O/N=C(\C(=O)N[C@@H]1C(=O)N(S(=O)(=O)O)[C@@H]1Cn1cc(COCc2cc(=O)c(O)cn2O)nn1)c1csc(N)n1)c1cc(=O)c(O)cn1O (some centres undefined),2,1,4,8,8
0.25 µg/mL,8 µg/mL,71.6%,0.5 µg/mL,16 µg/mL,0.5 µg/mL,16 µg/mL,16 µg/mL,0.06 µg/mL,0.25 µg/mL,0.5 µg/mL,CC(C)C(O/N=C(\C(=O)N[C@@H]1C(=O)N(S(=O)(=O)O)C12CCCC2)c1csc(N)n1)c1cc(=O)c(O)cn1O (some centres undefined),1,2,1,8,8
8 µg/mL,4 µg/mL,62.2%,0.5 µg/mL,4 µg/mL,0.5 µg/mL,8 µg/mL,4 µg/mL,0.25 µg/mL,2 µg/mL,0.25 µg/mL,CC(C)C(O/N=C(\C(=O)N[C@@H]1C(=O)N(S(=O)(=O)O)[C@@H]1COC(N)=O)c1csc(N)n1)c1cc(=O)c(O)cn1O (some centres undefined),2,1,1,4,4
8 µg/mL,8 µg/mL,63.9%,1 µg/mL,8 µg/mL,0.5 µg/mL,4 µg/mL,8 µg/mL,0.25 µg/mL,4 µg/mL,0.25 µg/mL,CC(C)C(O/N=C(\C(=O)N[C@@H]1C(=O)N(S(=O)(=O)O)[C@@H]1CCl)c1csc(N)n1)c1cc(=O)c(O)cn1O (some centres undefined),1,1,2,1,2

# — ChEMBL document CHEMBL4152188, “Design, synthesis and biological evaluation of C(4) substituted monobactams as antibacterial agents against multidrug-resistant Gram-negative bacteria” (Eur J Med Chem, 2018)
